Compound activity deposited in PubChem by The Scripps Research Institute Molecular Screening Center.
The list is not random: actives were taken first. Their share in the collection is about 4.6%.
OX1R antag-1: antagonists of human orexin 1 receptor; CHO/OX1R cells, Fluo-8 calcium fluorescence, orexin A; AID 434989; inhibition, % at 5 µM; 330,000 compounds, 0.43% hits; O43613;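 active = inhibition above its plate's threshold, mean inhibition of all tested compounds on the plate plus 3 SD, cut at about 37% in these data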;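 also: 0% = orexin A challenge wells and 100% = SB-334867-A antagonist wells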
CHO parental Ca: counter-screen: ATP calcium response change in parental CHO cells | inhibition, % at 5.6 µM | 330,000 compounds, 0.63% hits | parental CHO-K1, ATP-induced calcium, Fluo-8 fluorescence;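 active = inhibition above that plate's mean sample inhibition plus 3 SD, cut at about 26% in these data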;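 also: 0% = ATP-challenged DMSO wells and 100% = DMSO wells without ATP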
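Test system: parental CHO cells; detection: calcium-sensitive Fluo-8 fluorescence; evaluation: percent inhibition of calcium signal; also added: ATP as calcium-mobilizing challenge; repeats: one well per compound; control set: ATP-challenged DMSO wells low, unchallenged DMSO wells high; compound: single nominal dose of 5.6 µM per compound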
OX1R antag-2: antagonists of human orexin 1 receptor (OX1R) | O43613 | 330,000 compounds, 1.8% hits | inhibition, % at 6.6 µM | OX1R-expressing cells, FRET antagonist read-out | AID 485270; in the data active = inhibition mostly above about 38%, no sharp cut-off; inactive = mostly below about 40%;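 also: 0% = agonist challenge alone and 100% = reference antagonist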
TAAR1 ag: agonists of human TAAR1; 360,000 compounds, 0.99% hits; Q96RJ0; activation, % at 3 µM; CHO RD-HGA16 TAAR1, Fluo-8 calcium fluorescence; vehicle wells 0%, saturating PEA agonist 100%;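 active = activation above the mean activation of all test compounds in the run plus 3 SD, cut at about 38% in these data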
Target sequence (Q96RJ0 whole entry, looked up): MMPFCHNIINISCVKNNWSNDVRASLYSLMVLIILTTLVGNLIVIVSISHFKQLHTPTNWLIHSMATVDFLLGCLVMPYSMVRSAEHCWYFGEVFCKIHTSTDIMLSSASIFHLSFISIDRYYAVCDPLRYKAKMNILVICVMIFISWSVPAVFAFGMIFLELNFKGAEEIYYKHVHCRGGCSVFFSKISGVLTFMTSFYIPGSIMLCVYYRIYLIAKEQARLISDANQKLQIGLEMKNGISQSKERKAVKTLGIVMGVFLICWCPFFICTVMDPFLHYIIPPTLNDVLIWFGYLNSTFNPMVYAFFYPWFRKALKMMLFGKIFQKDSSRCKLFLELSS
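Test system: RD-HGA16 (CHO) cells co-expressing Gα16 and hTAAR1 | Doses: Single dose, 3 µM | Schedule: 17-24 h seeding, 75 min 37 °C dye, 30 min RT | Evaluation: % activation from peak over basal fluorescence ratio, DMSO-to-PEA scaled | Technique: Kinetic Fluo-8 calcium fluorescence | Benchmarks: Low control DMSO, high control PEA (EC100)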
GPR7 antag: blocks human GPR7 receptor signaling. P48145. GPR7-expressing cells, fluorescence antagonist assay. inhibition, % at 4.4 µM. 290,000 compounds, 1.1% hits. AID 1861; in the data active = inhibition above about 16%, passing the limit was not always enough;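 also: cells stimulated with the agonist NPW; 0% = agonist with vehicle and 100% = vehicle without agonist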
Target sequence (P48145 whole entry, looked up): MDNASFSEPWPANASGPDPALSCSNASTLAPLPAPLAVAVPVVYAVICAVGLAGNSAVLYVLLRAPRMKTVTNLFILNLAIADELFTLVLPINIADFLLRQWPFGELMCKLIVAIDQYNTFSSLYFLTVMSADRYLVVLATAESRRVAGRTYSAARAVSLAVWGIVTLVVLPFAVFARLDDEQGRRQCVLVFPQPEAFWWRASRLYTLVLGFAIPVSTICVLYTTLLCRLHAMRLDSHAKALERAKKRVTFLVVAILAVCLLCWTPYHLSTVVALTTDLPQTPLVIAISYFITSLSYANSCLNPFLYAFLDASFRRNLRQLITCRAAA
TAAR1 antag: antagonists of human TAAR1. 360,000 compounds, 1.5% hits. inhibition, % at 3 µM. CHO RD-HGA16 TAAR1, Fluo-8 calcium fluorescence, antagonist. AID 624466. Q96RJ0;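 active = inhibition above a per-plate cutoff, the mean inhibition of test compounds on that plate plus 3 SD, cut at about 49% in these data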;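 also: 0% = DMSO plus EC80 beta-PEA response and 100% = DMSO alone without agonist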
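System: CHO RD-HGA16 cells bearing hTAAR1. Reagent: EC80 β-phenethylamine stimulus. Schedule: seeding 17-24 h prior, 75-min 37 °C, 30-min RT dye loading. Signal: Fluo-8 intracellular calcium dye fluorescence, real-time kinetic reads. Read-out: % inhibition from peak post-agonist over basal fluorescence ratio. Benchmarks: vehicle wells and EC80 agonist wells. Replicates: n of 1.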
GPR7 antag conf: human GPR7 antagonism, confirmation assay; inhibition, % at 4.4 µM; GPR7-expressing cells, calcium fluorescence antagonist mode; shares compounds with GPR7 antag; 2,400 compounds, 52% hits; in the data active = inhibition above about 24%;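 also: stimulated with the GPR7 agonist NPW; 0% = agonist plus vehicle and 100% = vehicle alone without agonist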
MCHR1 antagonist: MCHR1 (human) antagonism in GPR7 counter-screen | shares compounds with GPR7 antag | MCHR1-expressing cells, fluorescence antagonist assay | inhibition, % at 4.4 µM | 2,400 compounds, 62% hits; in the data active = inhibition above about 22%;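 also: 0% = vehicle with agonist and 100% = vehicle without agonist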
An asterisk follows results filed as active; / = not tested or not shown; ! = a repeat was not active.

SMILES | OX1R antag-1 | CHO parental Ca | OX1R antag-2 | TAAR1 ag | GPR7 antag | TAAR1 antag | GPR7 antag conf | MCHR1 antagonist
COC(C(=O)Nc1ccc(S(=O)(=O)Nc2ccc(F)cc2)cc1)c1ccccc1 (configuration not stated) | 12 | 8 | 3 | 56* | 22* | 37 | 51* | 39*
COc1cccc(CNC(=O)C2CCN(S(=O)(=O)c3ccc4c(c3)C(C)(C)C(=O)N4C)CC2)c1 | / | / | / | 3 | / | -8 | / | /
Cn1cc(C(=O)Nc2ccc(F)c(Cl)c2)cn1 | 7 | 11 | -7 | 1 | 11 | -8 | / | /
COc1cccc(N2CCN(c3ccc([N+](=O)[O-])cn3)CC2)c1 | -1 | -3 | 11 | 9 | 41* | -2 | 40* | 72*
C[C@@H]1CCCCO[C@@H](CN(C)C(=O)CCC(F)(F)F)[C@@H](C)CN([C@H](C)CO)C(=O)c2cc(N(C)C)ccc2O1 | / | / | / | -1 | / | -10 | / | /
CC(=C\c1ccccc1)/C=C1/SC(=S)N(CCCC(=O)O)C1=O | / | / | / | 3 | 39* | -16 | 20 | 17
Nc1[nH]c(C(=O)c2ccccc2)c(-c2cccc3ccccc23)c1C(=O)NCc1ccc(F)c(F)c1 | / | / | / | 2 | / | -19 | / | /
COc1ccc2c(c1)sc(N)[n+]2Cc1cc(C)cc2cccnc12 | -3 | -5 | 16 | 12 | 38* | 9 | 41* | 57*
O=C(NC1CCCCC1)C(c1cccs1)N(Cc1cccs1)C(=O)c1ccco1 (configuration not stated) | -4 | -19 | 39 | 5 | 25* | 16 | 22 | 27*
CCC(=O)N/C(=N/c1nc(C)cc(C)n1)Nc1ccc(OC)cc1 | 2 | -17 | 8 | 6 | 35* | -3 | -4 | 17
CC(=O)Nc1cccc(-c2ccnc3c2CC(C(=O)NCCN(C)C)O3)c1 (configuration not stated) | / | / | / | 0 | / | 5 | / | /
CC(=O)Nc1ccc(NC(=O)COC(=O)C2c3ccccc3Oc3ccccc32)cc1 | / | / | / | 5 | 23* | 4 | 3 | 7
COc1ccccc1OCC(O)Cn1c(=N)n(Cc2ccccc2)c2ccccc21 (configuration not stated) | -15 | -13 | 6 | 15 | 25* | 4 | 29* | 35*
CCC(=O)c1ccc(OCC(O)Cn2c(C)nc3ccccc32)cc1 (configuration not stated) | 3 | 15 | 32 | 13 | 28* | 25 | 24 | 57*
O=C(N/C(=C\c1cccc([N+](=O)[O-])c1)C(=O)N1CCOCC1)c1ccc([N+](=O)[O-])cc1 | -5 | -7 | 24 | 2 | 23* | -7 | 1 | -2
COc1ccc2c(c1OC)C(CC(C)=O)N1CCc3cc4c(cc3C1C2=O)OCO4 (configuration not stated) | / | / | / | 5 | / | -10 | / | /
Cc1ccc2nccc(C(=O)N3CCCC(Nc4ccc(C)c(C)c4)C3)c2c1 (configuration not stated) | 27 | -31 | 38* | 0 | 27* | -26 | -5 | -9
COC(=O)C1(C(=O)OC)c2ccccc2N(S(=O)(=O)c2ccc(C)cc2)C1CC(=O)c1ccccc1 (configuration not stated) | / | / | / | 1 | / | -22 | / | /
O=C(c1cccnc1)N1CCc2ccccc21 | -2 | -9 | 5 | 5 | 4 | 12 | / | /
CC(=O)c1ccc(S(=O)(=O)N2CCN(c3ccccc3F)CC2)cc1 | -13 | 7 | 17 | 3 | 25* | -11 | 25* | 23*
CCc1nc2c(OCc3ccccc3C)cccn2c1N(C)C(=O)c1ccco1 | / | / | / | 1 | / | -3 | / | /
O=C(O)c1cccc(NS(=O)(=O)c2ccc(C3CCCCC3)cc2)c1 | 5 | -8 | 7 | / | 15 | / | / | /
CCCc1cc(=O)oc2cc(OCC(=O)N3CCC(C(N)=O)CC3)ccc12 | -4 | -9 | 11 | 2 | 23* | -22 | 11 | 0
O=C(O)COn1c(-c2ccccc2)nc2ccc([N+](=O)[O-])cc21 | -20 | -13 | 44 | 3 | 31* | -12 | 2 | 16
CCCC(CCC)C(=O)Nc1ccc2c(c1)N(C(=O)CN1CCN(C)CC1)c1ccccc1CC2 | -15 | -16 | 31 | 3 | 58* | 8 | 39* | 22*
SMILES | OX1R antag-1 | CHO parental Ca | OX1R antag-2 | TAAR1 ag | GPR7 antag | TAAR1 antag | GPR7 antag conf | MCHR1 antagonist
O=C(c1ccccc1[N+](=O)[O-])n1cnc2ccccc21 | 4 | 0 | 15 | -2 | -6 | 0 | / | /
O=C(CSc1nc2ccc(NC(=O)CSc3nnnn3Cc3ccccc3)cc2s1)Nc1ccccc1 | 6 | 11 | 22 | 1 | -8 | 28 | / | /
CCCCn1c(N)c(N(Cc2ccccc2OC)C(=O)COc2ccccc2C#N)c(=O)[nH]c1=O | -2 | -13 | 12 | 0 | 27* | -14 | 2 | 3
O=C(Nc1ccc2snnc2c1)Nc1cccc2ccccc12 | 6 | 27* | 58* | 12 | 36* | 1 | 40* | 77*
CN1CCN(C(=O)c2ccc(Cl)c(S(=O)(=O)N3CCCCC3)c2)CC1 | -36 | -9 | -4 | 14 | -11 | 6 | / | /
Clc1ccc(CN(Cc2ccccc2)C(c2cccs2)c2nnnn2C2CCCC2)cc1 (configuration not stated) | -24 | -30 | 19 | 2 | -2 | -13 | / | /
Cc1cccc2cc(C3CC(c4ccco4)=NN3S(=O)(=O)c3ccccc3)c(Cl)nc12 (configuration not stated) | -34 | -23 | 12 | 2 | -17 | -17 | / | /
OCC1SC(O)C(O)C(O)C1O (configuration not stated) | / | / | / | 1 | / | -8 | / | /
NCc1ccc(OCCCN2CCC(C(O)(C3=CCCC3)c3ccccc3)CC2)cc1 (configuration not stated) | / | / | / | 7 | / | -2 | / | /
CN[C@H]1CC[C@@H](c2ccc(Cl)c(Cl)c2)c2ccccc21 | -4 | 0 | 15 | 52* | 35*! | 51*! | 51* | 49*
N=C(N)SCc1cn(-c2ccccc2)nc1-c1ccc(Br)cc1 | / | / | / | 79* | 26* | 47 | 63* | 89*
COc1ccc(N(C)S(=O)(=O)c2cccc(C(=O)NCC3CCCCC3)c2)cc1 | / | / | / | 3 | 26* | -10 | 38* | 38*
COC(=O)[C@@]12C[C@@H](CC(=O)NCc3ccccc3)C(=O)N(Cc3ccc4c(c3)OCO4)C1=CCC(C)(C)C2 | / | / | / | 1 | / | -12 | / | /
CCOC(Cn1ccc(=O)[nH]c1=O)OCC | -6 | 1 | 5 | 2 | 27* | -10 | 0 | 14
